Assay outcomes as filed in PubChem BioAssay.
Shown are actives, neighbours in structure and some others; about 7.1% of the full set was active somewhere.
Cav3 T inh = human Cav3.2 channel inhibition, primary screen. O95180. Cav3.2-expressing cells, Fluo-4 calcium fluorescence FDSS; hits give low values. B-score at 10 µM. hit rate 4% among 100,000. AID 449739;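 active = single-dose well whose peak fluorescence ratio is a statistical outlier from its plate by either plate-standardised score or position-corrected B-score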
HUVEC prolif 384 = inhibitors of human endothelial cell proliferation; HUVEC proliferation, CellTiter-Glo luminescence, 72 h; hits give low values; viability, % at 10 µM (by protocol); hit rate 1.1% among 86,000; AID 648;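 active = viability at or below 30%; inactive = viability above 30%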;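 note: 100% = median luminescence of DMSO-only cell control wells on each plate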
Lung fibro prol = blocks proliferation of human lung fibroblasts; LL 47 human lung fibroblast viability, ATP luminescence; hits give low values; viability, % at 10 µM; hit rate 1.1% among 85,000; AID 719;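 active = viability at or below 50% in the single dose screen; inactive = viability above 50%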;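 note: compound exposure lasted 72 h before the ATP readout; 100% = median luminescence of untreated cell-only wells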
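Benchmarks: Cell-only wells, no compound | Test system: LL 47 human lung fibroblasts, passage 12 or lower | Input: 1,150 cells/well | Measured by: CellTiter-Glo luminescence measuring cellular ATP | Medium: IMEM, 15% FBS supplement | Schedule: Overnight attachment after seeding, then 72 h compound exposure at 37 °C | Doses: Compound addition at 0.1% DMSO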
HCT116 bCat-KO = beta-catenin-lacking colon tumor cell growth suppression | HCT116 beta-catenin knockout viability, CellTiter-Glo, 60 h; hits give low values | viability, % at 10 µM | hit rate 1.5% among 140,000 | AID 818;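 active = viability at or under a set limit, the compound median less 4 SD, cut at about 6% in these data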;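 note: 0% = Hyamine 1622 control at 20 µM and 100% = untreated cell control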
HCT116 PTEN-null = growth suppressors of cells with PTEN tumor suppressor deletion. HCT116 PTEN-null viability, CellTiter-Glo, 60 h; hits give low values. viability, % at 10 µM. hit rate 1.2% among 140,000. AID 827;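 active = viability at or below a set limit, 4 SD under the median of all tested compounds, cut at about 3.7% in these data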;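 note: PTEN knockout HCT116 line with beta catenin targeted HCT116 as companion control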
H69AR inhibit = blocks growth of human H69AR lung tumor cells. AID 598. hit rate 6% among 85,000. H69AR lung tumor viability, ATP luminescence, 72 h; hits give low values. viability, % at 10 µM;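 active = viability at or below 40%; inactive = viability above 40%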;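 note: multidrug resistant small cell line overexpressing MRP-1 efflux transporter; 100% = mean luminescence of untreated control wells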
Starred values were filed as active, the others as inactive; · = no result shown.

SMILES	Cav3 T inh	HUVEC prolif 384	Lung fibro prol	HCT116 bCat-KO	HCT116 PTEN-null	H69AR inhibit
O=C1CCCC(O)=C1C(C#Cc1ccccc1)C1=C(O)CCCC1=O	1.26	75.8	80.8	99.8	107.3	7.3*
CC(=O)Nc1ccc(NC(=O)CSc2nc3ccccc3o2)cc1	·	·	·	99.8	105.7	·
CC(C)(C)C(=O)NC(=S)Nc1ccc(F)cc1	·	·	·	96.0	98.5	·
O=C(NCc1ccco1)C(c1cccs1)N(C(=O)C1COc2ccccc2O1)c1cccc(O)c1 (centres undefined)	-8.6*	85.7	98.1	96.7	87.2	82.7
Cn1c(=O)c2c(-c3ccccc3)n(C3CCCCC3)cc2n(C)c1=O	-1.85	105.3	86.2	74.7	68.3	37.3*
Cc1cc(N2CCN(c3ccccc3)CC2)nc(-n2nc(C)cc2C)n1	0.235	108.1	95.6	50.1	32.5	9.3*
Cc1ccc2c(c1)nnn2C1CCN(S(=O)(=O)c2ccc(C(=O)N3C(C)CCCC3C)cc2)CC1 (centres undefined)	·	83.5	98.8	49.1	53.8	20.9*
O=C(COC(=O)c1ccccc1NC(=O)c1ccco1)Nc1ccc2c(c1)OCO2	-0.0272	91.1	95.0	84.9	82.4	38.5*
CCCC(=O)NCCc1cc(OC)c(OC)cc1Br	·	·	·	87.6	102.9	·
OCCNCc1cc(Br)ccc1OCc1ccc(Cl)cc1Cl	-1.09	·	·	4.7*	14.9	·
CCOC(=O)c1sc(NC(=O)Nc2cccc(Cl)c2)cc1C	·	·	·	3.6*	2.4*	·
O=C(O)c1ccc(N2Cc3ccccc3C2)cc1O	-0.606	·	·	93.0	95.5	·
O=C(CSc1nc2cc(Cl)ccc2s1)Nc1cccc(S(=O)(=O)N2CCOCC2)c1	·	·	·	73.6	62.8	·
O=C(N/N=C/C(Br)=C\c1ccccc1)c1n[nH]c2c1CCC2	·	22.3*	51.2	3.9*	2.2*	5.3*
O=C(N/N=C/c1ccccn1)c1cc(-c2ccc(Cl)cc2)nc2ccccc12	·	·	·	3.7*	3.2*	·
Cc1ccccc1C(=O)c1cccn1CC(=O)NCCN1CCN(c2cccc(C)c2C)CC1	-1.97	6.1*	73.0	4.3*	7.3	5.2*
CCOC(=O)C1Cn2c(nc3c(c2=O)C2(CCCC2)Cc2ccccc2-3)S1 (centres undefined)	-5.38*	90.0	91.7	81.7	77.9	79.7
CC(NC(=O)CCCCCCN1C(=O)c2ccccc2C1=O)c1ccc2c(c1)CCCC2 (centres undefined)	·	·	·	85.9	86.5	·
O=C(CN(C(=O)c1ccc(Cl)cc1)C1CCCCC1)Nc1ccc(Cl)c([N+](=O)[O-])c1	·	·	·	30.5	22.4	·
OC(CN1CCN(c2ccccc2)CC1)c1c[nH]c2ccccc12 (centres undefined)	-0.948	87.3	87.3	86.0	79.5	37.9*
COc1ccccc1Nc1nc(N)nc(CSc2ncccn2)n1	-0.473	89.1	100.8	98.9	104.3	87.5
C=CCn1c(-c2cccc(OC)c2)n[nH]c1=S	·	·	·	94.4	87.3	·
Clc1ccc(-c2nnc3sc(-c4ccc(Br)o4)nn23)c(Cl)c1	·	·	·	97.9	95.1	·
N#Cc1c(N)oc(-c2ccc3c(c2)OCO3)c1-c1ccc2c(c1)OCO2	-0.316	95.7	99.4	39.0	25.8	22.2*
CCn1cc([N+](=O)[O-])c(C(=O)Nc2nc(-c3ccc(C)c(C)c3)c(C)s2)n1	·	·	·	87.8	70.1	·
SMILES	Cav3 T inh	HUVEC prolif 384	Lung fibro prol	HCT116 bCat-KO	HCT116 PTEN-null	H69AR inhibit
O=[N+]([O-])c1cc(S(=O)(=O)NCCN2CCOCC2)ccc1Sc1nnnn1-c1ccccc1	·	·	·	7.8	8.1	·
N=c1c(C(=O)NC2CCCCC2)cc2c(=O)n3ccccc3nc2n1CCN1CCOCC1	·	106.0	106.7	·	·	83.7
CC(/C=C/c1ccc2c(c1)OCO2)=N/NC(=O)c1cccnc1	·	·	·	83.9	89.8	·
CCOC(=O)C(C)(C)N(Cc1ccc(C)cc1)S(=O)(=O)c1ccc(Cl)c([N+](=O)[O-])c1	·	·	·	0.9*	0.8*	·
COc1ccc(-n2c(Cc3cccn3C)nnc2SCC(=O)Nc2ccccc2C)cc1	-6.4*	108.2	93.4	85.5	89.7	84.6
Cn1cccc1Cc1nnc(SCC(=O)N2CCCc3ccccc32)n1-c1ccc(F)cc1	-7.92*	118.5	93.8	100.1	89.4	94.6
O=C(/C=C/c1ccc(F)cc1)NCCC1=CCCCC1	-6.22*	·	·	95.8	87.3	·
COc1ccc(/C=N/NC(=O)CCSc2nc3ccccc3s2)cc1OC	·	·	·	87.6	81.5	·
O=C1C=C(c2cccs2)C[C@H](c2ccccc2)[C@H]1n1nnc([N+](=O)[O-])n1	·	·	·	4.9*	4.4	·
COCCn1nnnc1C(c1cccs1)N1CCN(c2cc(C)ccc2C)CC1 (centres undefined)	-4.29*	122.3	98.6	58.1	57.0	86.7
CC[C@H](C)/C=C/C1=CC2=C(Cl)C(=O)[C@@]3(C)OC(=O)C(C(=O)[C@H](C)[C@@H](C)O)=C3C2=CO1	-0.388	·	·	·	·	·
COc1cc(C)c(/C=C(\C#N)C(=O)Nc2cccc(C)c2)cc1C(C)C	·	·	·	95.4	94.9	·
O=C(O)c1ccc2cccc(Cl)c2c1O	·	86.5	97.3	84.9	108.8	94.0
Cc1cc(C(=O)CSc2nc3ccccc3[nH]2)c(C)n1Cc1ccco1	·	·	·	32.6	31.3	·
Cc1ccc(C(=O)NCCc2nnc(SCC(=O)Nc3nc(-c4ccccc4)cs3)n2C)cc1	0.0675	74.6	57.9	1.0*	0.8*	43.1
CC(C)(C)N=Cc1cc(-c2ccccc2)sc1O	-0.492	106.4	100.0	97.9	88.0	98.6
Cc1ccc(NC(=S)NNC(=O)CSc2nc3ccccc3c(=O)n2-c2ccc(C)cc2)cc1	·	·	·	87.1	80.3	·
CCN(CC)CCCNc1nc2cc(OC)c(OC)cc2c2nc(-c3cccnc3)nn12	1.38	76.4	70.9	1.7*	1.6*	64.8
CC(=O)C(C(C)=O)c1c(Cl)c(O)c(O)c2c(C(=O)c3ccccc3)coc12	-1	65.5	47.4*	62.3	66.1	1.6*
CC1(C)C(=O)Nc2ccccc2N1C(=O)COC(=O)C1CCCCC1	-5.59*	101.2	109.9	106.0	114.1	89.8
Cc1oc(C)c2c(=O)ccc3c(c12)OC(N)=C(C#N)C3c1ccc(F)cc1 (centres undefined)	-3.32*	90.2	73.8	114.8	97.4	81.3
N#CC(Cc1ccc(OC(F)F)cc1)c1nc2ccccc2[nH]1 (centres undefined)	·	·	·	73.6	64.9	·
CCC(C(=O)NCc1ccco1)N(C(=O)CNS(=O)(=O)c1ccccc1)C1CCCCC1 (centres undefined)	0.395	93.6	94.1	87.8	98.8	91.1
